Test results as given in ChEMBL document CHEMBL5058577, “EUbOPEN Chemogenomics Library 2 (Multiplex)” (2022).

System: U2OS
Experiment: Multiplex assay against U2OS
Assay type: toxicity, cell-based
Settings: human
Method in brief: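 On a CQ1 microscope at 37°C and 5% CO2, live cells were imaged after compound addition. They had been stained at seeding with Hoechst33342, BioTracker Green Microtubule Cytoskeleton Dye, MitoTracker Red and Annexin V Alexa Fluor 680. CellPathfinder machine-learning gating assigned cells to Hoechst high-intensity objects or normal cells, normal cells to healthy, pyknosed or fragmented nuclei, and pyknosed cells to mitotic or apoptotic. Tubulin, mitochondrial-mass and membrane-permeability phenotypes are per cents of healthy-nucleus cells.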

[1] = 12 h, 1 µM, compound concentration 1 uM, replicate 1
[2] = 12 h, 1 µM, compound concentration 1 uM, replicate 2
[3] = 12 h, 10 µM, compound concentration 10 uM, replicate 1
[4] = 12 h, 10 µM, compound concentration 10 uM, replicate 2
[5] = 24 h, 1 µM, compound concentration 1 uM, replicate 1
[6] = 24 h, 1 µM, compound concentration 1 uM, replicate 2
[7] = 24 h, 10 µM, compound concentration 10 uM, replicate 1
[8] = 24 h, 10 µM, compound concentration 10 uM, replicate 2
[9] = 48 h, 1 µM, compound concentration 1 uM, replicate 1
[10] = 48 h, 1 µM, compound concentration 1 uM, replicate 2
[11] = 48 h, 10 µM, compound concentration 10 uM, replicate 1
[12] = 48 h, 10 µM, compound concentration 10 uM, replicate 2

With CC(C)(O)C(=O)N1CCN(c2ccc(C(F)(F)F)c(C3=C(c4c[nH]c5ccccc45)C(=O)NC3=O)c2)CC1 as the compound, how does the “Population Apoptotic (%)” value [1] read?
Its value is 88%.

What about the “Population Fragmented Nuclei (%)” value [1] of the same compound?
Its value is 29%.

And the “Population Healthy Nuclei (%)” value [1]?
Its value is 63%.

And the “Population Hoechst High Intensity Objects (%)” value [1]?
Its value is 3%.

What about the “Population Membrane Permeable-Phenotype (%)” value [1] of the same compound?
Its value is 5%.

What about the “Population Mitochondria Different-Phenotype (%)” value [1] of the same compound?
The value was 2%.

And the “Population Mitotic Cells (%)” value [1]?
Its value is 11%.

What about the “Population Normal (%)” value [1] of the same compound?
Its value is 96%.

What about the “Population Pyknosed Nuclei (%)” value [1] of the same compound?
Its value is 7%.

What about the “Population Tubulin-Different-Phenotype (%)” value [1] of the same compound?
Its value is 3%.

And the “Total Cell Count” value [1]?
Its value is 238.

What about the “Population Apoptotic (%)” value [2] of the same compound?
The value was 92%.

And the “Population Fragmented Nuclei (%)” value [2]?
The value was 14%.

And the “Population Healthy Nuclei (%)” value [2]?
Its value is 75%.

What about the “Population Hoechst High Intensity Objects (%)” value [2] of the same compound?
The value was 1%.

What about the “Population Membrane Permeable-Phenotype (%)” value [2] of the same compound?
Its value is 4%.

What about the “Population Mitochondria Different-Phenotype (%)” value [2] of the same compound?
Its value is 4%.

And the “Population Mitotic Cells (%)” value [2]?
Its value is 7%.

What about the “Population Normal (%)” value [2] of the same compound?
The value was 98%.

And the “Population Pyknosed Nuclei (%)” value [2]?
Its value is 9%.

What about the “Total Cell Count” value [2] of the same compound?
The value was 134.

And the “Population Apoptotic (%)” value [3]?
The value was 76%.

What about the “Population Fragmented Nuclei (%)” value [3] of the same compound?
Its value is 37%.

And the “Population Healthy Nuclei (%)” value [3]?
Its value is 46%.

What about the “Population Hoechst High Intensity Objects (%)” value [3] of the same compound?
Its value is 6%.

And the “Population Membrane Permeable-Phenotype (%)” value [3]?
Its value is 39%.

What about the “Population Mitochondria Different-Phenotype (%)” value [3] of the same compound?
The value was 23%.

And the “Population Mitotic Cells (%)” value [3]?
Its value is 24%.

What about the “Population Normal (%)” value [3] of the same compound?
The value was 93%.

And the “Population Pyknosed Nuclei (%)” value [3]?
Its value is 16%.

And the “Population Tubulin-Different-Phenotype (%)” value [3]?
The value was 30%.

What about the “Total Cell Count” value [3] of the same compound?
Its value is 166.

And the “Population Apoptotic (%)” value [4]?
The value was 50%.

What about the “Population Fragmented Nuclei (%)” value [4] of the same compound?
The value was 6%.

And the “Population Healthy Nuclei (%)” value [4]?
The value was 77%.

And the “Population Hoechst High Intensity Objects (%)” value [4]?
Its value is 1%.

And the “Population Membrane Permeable-Phenotype (%)” value [4]?
Its value is 14%.

And the “Population Mitochondria Different-Phenotype (%)” value [4]?
Its value is 14%.

What about the “Population Mitotic Cells (%)” value [4] of the same compound?
Its value is 50%.

And the “Population Normal (%)” value [4]?
The value was 98%.

And the “Population Tubulin-Different-Phenotype (%)” value [4]?
Its value is 15%.

What about the “Total Cell Count” value [4] of the same compound?
Its value is 148.

What about the “Population Apoptotic (%)” value [5] of the same compound?
Its value is 89%.

What about the “Population Fragmented Nuclei (%)” value [5] of the same compound?
The value was 27%.

And the “Population Healthy Nuclei (%)” value [5]?
Its value is 61%.

What about the “Population Hoechst High Intensity Objects (%)” value [5] of the same compound?
The value was 3%.

What about the “Population Membrane Permeable-Phenotype (%)” value [5] of the same compound?
The value was 7%.

And the “Population Mitochondria Different-Phenotype (%)” value [5]?
Its value is 3%.

And the “Population Mitotic Cells (%)” value [5]?
The value was 10%.

And the “Population Normal (%)” value [5]?
Its value is 96%.

What about the “Population Pyknosed Nuclei (%)” value [5] of the same compound?
The value was 11%.

What about the “Population Tubulin-Different-Phenotype (%)” value [5] of the same compound?
Its value is 5%.

What about the “Total Cell Count” value [5] of the same compound?
Its value is 263.

What about the “Population Apoptotic (%)” value [6] of the same compound?
Its value is 82%.

And the “Population Fragmented Nuclei (%)” value [6]?
Its value is 22%.

What about the “Population Healthy Nuclei (%)” value [6] of the same compound?
Its value is 67%.

What about the “Population Hoechst High Intensity Objects (%)” value [6] of the same compound?
Its value is 0%.

And the “Population Membrane Permeable-Phenotype (%)” value [6]?
The value was 4%.

And the “Population Mitochondria Different-Phenotype (%)” value [6]?
The value was 2%.

What about the “Population Mitotic Cells (%)” value [6] of the same compound?
The value was 17%.

What about the “Population Normal (%)” value [6] of the same compound?
The value was 100%.

What about the “Population Pyknosed Nuclei (%)” value [6] of the same compound?
The value was 9%.

What about the “Population Tubulin-Different-Phenotype (%)” value [6] of the same compound?
The value was 2%.

What about the “Total Cell Count” value [6] of the same compound?
The value was 172.

And the “Population Apoptotic (%)” value [7]?
The value was 87%.

And the “Population Fragmented Nuclei (%)” value [7]?
The value was 48%.

And the “Population Healthy Nuclei (%)” value [7]?
Its value is 27%.

What about the “Population Hoechst High Intensity Objects (%)” value [7] of the same compound?
The value was 6%.

And the “Population Membrane Permeable-Phenotype (%)” value [7]?
Its value is 11%.

What about the “Population Mitochondria Different-Phenotype (%)” value [7] of the same compound?
Its value is 34%.

And the “Population Mitotic Cells (%)” value [7]?
Its value is 12%.

What about the “Population Normal (%)” value [7] of the same compound?
Its value is 93%.

And the “Population Pyknosed Nuclei (%)” value [7]?
The value was 24%.

What about the “Population Tubulin-Different-Phenotype (%)” value [7] of the same compound?
Its value is 15%.

And the “Total Cell Count” value [7]?
The value was 172.

What about the “Population Apoptotic (%)” value [8] of the same compound?
The value was 70%.

What about the “Population Fragmented Nuclei (%)” value [8] of the same compound?
The value was 16%.

And the “Population Healthy Nuclei (%)” value [8]?
Its value is 53%.

And the “Population Hoechst High Intensity Objects (%)” value [8]?
Its value is 2%.

And the “Population Membrane Permeable-Phenotype (%)” value [8]?
Its value is 15%.

What about the “Population Mitochondria Different-Phenotype (%)” value [8] of the same compound?
Its value is 24%.

And the “Population Mitotic Cells (%)” value [8]?
The value was 29%.

What about the “Population Normal (%)” value [8] of the same compound?
The value was 97%.

What about the “Population Pyknosed Nuclei (%)” value [8] of the same compound?
Its value is 29%.

What about the “Population Tubulin-Different-Phenotype (%)” value [8] of the same compound?
Its value is 11%.

What about the “Total Cell Count” value [8] of the same compound?
The value was 152.

What about the “Population Apoptotic (%)” value [9] of the same compound?
The value was 95%.

And the “Population Fragmented Nuclei (%)” value [9]?
The value was 21%.

What about the “Population Healthy Nuclei (%)” value [9] of the same compound?
The value was 65%.

What about the “Population Hoechst High Intensity Objects (%)” value [9] of the same compound?
The value was 3%.

What about the “Population Membrane Permeable-Phenotype (%)” value [9] of the same compound?
Its value is 6%.

And the “Population Mitochondria Different-Phenotype (%)” value [9]?
Its value is 4%.

And the “Population Mitotic Cells (%)” value [9]?
The value was 4%.

And the “Population Normal (%)” value [9]?
The value was 96%.

And the “Population Pyknosed Nuclei (%)” value [9]?
Its value is 12%.

What about the “Population Tubulin-Different-Phenotype (%)” value [9] of the same compound?
Its value is 5%.

What about the “Total Cell Count” value [9] of the same compound?
Its value is 377.

And the “Population Apoptotic (%)” value [10]?
The value was 85%.

And the “Population Fragmented Nuclei (%)” value [10]?
Its value is 17%.

What about the “Population Healthy Nuclei (%)” value [10] of the same compound?
The value was 73%.

And the “Population Hoechst High Intensity Objects (%)” value [10]?
The value was 1%.

What about the “Population Membrane Permeable-Phenotype (%)” value [10] of the same compound?
Its value is 7%.

What about the “Population Mitochondria Different-Phenotype (%)” value [10] of the same compound?
The value was 3%.

And the “Population Mitotic Cells (%)” value [10]?
The value was 14%.

And the “Population Normal (%)” value [10]?
Its value is 98%.

What about the “Population Pyknosed Nuclei (%)” value [10] of the same compound?
The value was 9%.

What about the “Population Tubulin-Different-Phenotype (%)” value [10] of the same compound?
The value was 2%.

And the “Total Cell Count” value [10]?
The value was 233.

What about the “Population Apoptotic (%)” value [11] of the same compound?
The value was 95%.

What about the “Population Fragmented Nuclei (%)” value [11] of the same compound?
The value was 57%.

And the “Population Healthy Nuclei (%)” value [11]?
Its value is 11%.

And the “Population Hoechst High Intensity Objects (%)” value [11]?
Its value is 14%.

What about the “Population Membrane Permeable-Phenotype (%)” value [11] of the same compound?
Its value is 27%.

And the “Population Mitochondria Different-Phenotype (%)” value [11]?
Its value is 16%.

What about the “Population Mitotic Cells (%)” value [11] of the same compound?
Its value is 4%.

What about the “Population Normal (%)” value [11] of the same compound?
Its value is 85%.

And the “Population Pyknosed Nuclei (%)” value [11]?
Its value is 30%.

What about the “Population Tubulin-Different-Phenotype (%)” value [11] of the same compound?
The value was 11%.

What about the “Total Cell Count” value [11] of the same compound?
Its value is 177.

And the “Population Apoptotic (%)” value [12]?
The value was 96%.

And the “Population Fragmented Nuclei (%)” value [12]?
Its value is 31%.

And the “Population Healthy Nuclei (%)” value [12]?
The value was 27%.

And the “Population Hoechst High Intensity Objects (%)” value [12]?
The value was 7%.

What about the “Population Membrane Permeable-Phenotype (%)” value [12] of the same compound?
Its value is 17%.

And the “Population Mitochondria Different-Phenotype (%)” value [12]?
Its value is 14%.

And the “Population Mitotic Cells (%)” value [12]?
Its value is 3%.

What about the “Population Normal (%)” value [12] of the same compound?
The value was 92%.

What about the “Population Pyknosed Nuclei (%)” value [12] of the same compound?
The value was 41%.

And the “Population Tubulin-Different-Phenotype (%)” value [12]?
The value was 17%.

What about the “Total Cell Count” value [12] of the same compound?
Its value is 163.
